Bioassay records (PubChem)
Hits are enriched below; roughly 1.8% of the tested compounds scored in any of these assays.
Dynein transport – blocks dynein driven cargo transport along microtubules. 3617.4 mouse cells, GR-EGFP nuclear translocation imaging; test concentration mostly 20 µM; stimulated with dexamethasone, 1 µM; hits give low values. z-score, hits read low. hit rate 0.47% among 220,000. AID 1381;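 active = plate z-score of nuclear minus cytoplasmic receptor signal below a set negative limit, without overly bright fluorescence or cell loss, cut at about -3.5 in these data, passing the limit was not always enough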;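 note: z-score of nuclear minus cytoplasmic ring GR-EGFP intensity difference per well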
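Schedule: 48 h induction, then 1 h compound, then 30 min agonist, 37 °C. Buffer or medium: tetracycline-free induction medium containing charcoal-stripped FBS. Reagent: 1.0 µM final dexamethasone stimulus. Evaluation: nuclear versus cytoplasmic GR-EGFP signal, averaged per well. Signal: high-content fluorescence imaging after fixation.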
Autophagy mod – modulators of autophagy; MEF GFP-LC3 puncta imaging; test concentration mostly 10 µM; calls only at 10 µM (by protocol); hit rate 0.98% among 190,000;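 active = percentage of spot-positive cells more than 3 SD above its plate mean, without a fluorescence outlier flag or 80% toxicity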;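 note: spot-positive cell cutoff set from DMSO-treated cells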
L929 necroptosis – blocks zVAD induced death of L929 cells. L929 zVAD necroptosis rescue, ATP luminescence, 24 h; with zVAD 60 µM. viability rescue, % at 10 µM. hit rate 0.38% among 220,000. AID 1377;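 active = activation, scaled between plate controls, above about 75%, limit read from the data; inactive = activation under that limit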;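 note: 0% = zVAD with DMSO and 100% = DMSO alone without zVAD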
MDM2 E3 inh – inhibitors of human Mdm2 E3 ubiquitin ligase; signal enhancement, % at 5 µM; Q00987; hit rate 0.11% among 210,000; AID 1230; cell-based MDM2 ubiquitination luciferase reporter, 2 h; 0 = plate control, 100 = twice control, blank-subtracted;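 active = signal enhancement of 30% or more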;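 note: luminescence tracks abundance of the self-degrading MDM2-luciferase fusion protein; higher signal means inhibition of MDM2 E3 ligase activity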
Target sequence (Q00987 whole entry, looked up, the tested form may be a part): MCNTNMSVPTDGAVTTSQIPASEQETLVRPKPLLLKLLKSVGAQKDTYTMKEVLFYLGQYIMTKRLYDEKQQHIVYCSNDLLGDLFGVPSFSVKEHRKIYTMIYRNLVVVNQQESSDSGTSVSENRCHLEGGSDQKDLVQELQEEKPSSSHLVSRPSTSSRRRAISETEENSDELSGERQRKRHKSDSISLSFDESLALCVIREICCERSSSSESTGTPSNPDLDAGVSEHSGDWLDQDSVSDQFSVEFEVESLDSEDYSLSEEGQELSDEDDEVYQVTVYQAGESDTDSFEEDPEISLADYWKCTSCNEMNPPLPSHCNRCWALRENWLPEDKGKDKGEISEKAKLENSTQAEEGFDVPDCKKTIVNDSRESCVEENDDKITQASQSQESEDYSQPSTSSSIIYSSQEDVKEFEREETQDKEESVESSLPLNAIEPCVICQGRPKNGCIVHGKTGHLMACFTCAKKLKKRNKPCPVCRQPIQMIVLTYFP
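Test system: stable mammalian line carrying autodegrading MDM2–luciferase fusion reporter; quantity: 2000 cells in each well; times: 4 h cell settling then 2 h compound exposure, 37 °C; detection: luminescence with SteadyLite reagent, 15 min at room temperature; evaluation: percent signal gain over controls, blank-subtracted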
TNF death inh – blocks TNF-alpha induced death of Jurkat FADD-/- cells; Jurkat FADD-/- TNF necroptosis rescue, ATP luminescence, 24 h; 0 = TNF only, 100 = no-TNF cells; hit rate 0.068% among 220,000; AID 463075; activation (protection from cell death), % at 10 µM;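 active = activation, meaning protection from cell death, of at least 50% relative to plate controls; inactive = activation below 50%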;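 note: necroptosis triggered by 40 ng/mL TNF-alpha added together with compound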
The depositor's hits bear a star; i = inactive; · = no result given; + = active, no number.

SMILES	Dynein transport	Autophagy mod	L929 necroptosis	MDM2 E3 inh	TNF death inh
CCN(C(=O)CSc1nnc(Nc2ccccc2)s1)C1CCS(=O)(=O)C1 (stereo unspecified)	0.232	+	1.3	-9.8	1.1
O=C(O)CC(NC(=O)Cc1ccc([N+](=O)[O-])cc1)c1ccc2c(c1)OCO2 (stereo unspecified)	-0.314	i	0.3	-16.1	-0.4
CCOCCOC(=O)c1[nH]c2c(c1C)C(=O)CC(c1cccs1)C2 (stereo unspecified)	0.555	+	-1.3	-3.5	-5.7
COc1ccc(N/N=C(\C=N\O)C(=O)c2ccc(OC)cc2)cc1	0.148	+	-0.9	-18.6	-10.8
Cc1cc(C)cc(COn2ccnc2)c1	-0.71	i	0.2	-20.2	5.2
CCN(CC)c1nc2ccccc2nc1C(C#N)C(=O)NCCCOC (stereo unspecified)	2.45	i	-0.6	-7.6	-7.3
CC(C)N(Cc1ccccc1)C(=O)CSc1nccn1C	-1.11	+	0.9	-4.3	0.6
O=C(Nc1nc2ccc([N+](=O)[O-])cc2s1)C1CCCO1 (stereo unspecified)	0.293	+	1.4	-8.8	0.0
Cc1ccc(SCC(=O)Nc2ccc(S(=O)(=O)Nc3nccs3)cc2)cc1	-0.85	+	-0.1	-16.8	2.8
S=C(NCC1CCCO1)N1CCN(c2nc(-c3ccccc3)cs2)CC1 (stereo unspecified)	-0.697	i	15.1	-5.5	-0.6
Cc1noc(C)c1COc1ccc(C(=O)NCc2ccccn2)cc1	-0.576	i	0.4	68.4*	0.3
Cc1ccc(Nc2nc(Oc3ccc(=O)[nH]n3)nc(N(C)C)n2)cc1	-0.862	+	0.7	-15.3	-1.4
COc1ccc(/C=C2/SC(=O)NC2=O)cc1	0.624	i	14.6	-5.8	1.6
Cc1sc(/N=C/c2c(O)ccc3ccccc23)c(C#N)c1C	0.23	+	0.9	-12.2	0.3
CCOC(=O)Cc1csc(NC(=O)/C=C/c2ccc(OC)cc2)n1	1.21	i	0.6	-36.1	2.1
CC1(C)CC(CCC(=O)Nc2ccc(S(N)(=O)=O)cc2)C(=O)O1 (stereo unspecified)	0.186	i	1.9	-3.5	-1.1
Cc1ccc(SCC(=O)N2N=CCC2c2ccccc2)cc1 (stereo unspecified)	0.281	i	6.8	-15.9	67.6*
O=C(Nc1ccc2c(c1)oc1ccccc12)c1ccc2c(c1)OCO2	-1.07	i	0.8	3.0	-2.2
O=C(c1ccc([N+](=O)[O-])cc1)N(Cc1ccc(Cl)cc1)N1C(=O)CCCC1=O	-1.74	+	-2.5	-10.2	1.6
O=[N+]([O-])c1cc(/C=N/Nc2nc3ccccc3[nH]2)c(O)cc1O	-0.0722	i	7.6	-11.4	-10.9
COc1ccc(Nc2nnc(-c3ccc(N4CCOCC4)c([N+](=O)[O-])c3)c3ccccc23)cc1	-0.017	i	81.6*	-20.6	-15.9
FC(F)(F)c1ccccc1NC(=S)NC1CCN(Cc2ccccc2)CC1	0.0298	+	0.5	-10.6	8.7
CCN(CC)c1nc2ccccc2nc1C(C#N)C(=O)NCCc1ccccc1 (stereo unspecified)	0.387	+	-0.2	-7.5	0.6
Cc1ccc(C(=O)/C=C/c2ccc(F)cc2)o1	-1.29	i	0.3	-10.2	3.9
CN1CCN(c2ccc(-c3ccc4ccccc4n3)cc2)CC1	1.06	+	15.5	-87.8	2.4
SMILES	Dynein transport	Autophagy mod	L929 necroptosis	MDM2 E3 inh	TNF death inh
CCOc1ccccc1NC(=O)CCSc1nc2n[nH]c(C)c2c(=N)n1-c1ccccc1Cl	0.18	+	30.6	-13.6	-12.4
COc1ccccc1-c1cc(C(F)(F)F)nc(S(=O)(=O)CCCC(=O)O)n1	-1.21	i	0.9	1.2	-8.2
CN(C)c1nc(Nc2ccccc2)nc(Oc2ccc(=O)[nH]n2)n1	-0.526	i	0.1	-10.2	-1.2
COc1ccc(S(=O)(=O)N(CC(=O)NCc2cccnc2)c2ccc(F)cc2)cc1OC	-0.404	i	0.3	2.5	-5.5
CCC(OC(=O)c1cccs1)C(=O)NCc1ccc(C)cc1 (stereo unspecified)	0.602	+	-0.4	-1.1	0.8
Cc1c(C(=O)Nc2ccc(Cl)cc2)c2ccccn2c1C(=O)c1ccc(F)cc1	-0.163	+	0.2	-9.9	-1.5
O=[N+]([O-])c1ccc(Nc2c3ccccc3nc3ccccc23)cc1	0.776	+	-2.0	-19.8	-0.2
O=C(CSc1ccncc1)Nc1ccc(S(=O)(=O)Nc2nccs2)cc1	0.87	i	3.3	-13.6	-0.7
COc1cc(CNCc2cccnc2)ccc1OCc1ccccc1	0.163	+	-0.6	-25.6	0.6
CCS(=O)(=O)c1cc([N+](=O)[O-])c(Sc2ccccc2NC(C)=O)s1	0.497	·	-0.7	-9.8	-7.5
COc1ccc(C(=O)N2CCC(n3nnc4cc(F)ccc43)CC2)cc1OC	-0.438	+	-1.2	-11.6	0.3
Cc1cc(C)n(-c2ccc(F)cc2CN2CCN(C3CCCC3)C(CCO)C2)n1 (stereo unspecified)	-0.177	+	-0.7	-4.6	1.3
COC(=O)c1nc2ccc(N3CCOCC3)cc2c(C)c1C(=O)OC	0.232	+	66.4	-21.1	-0.1
C[C@]12CC[C@@H]3c4ccc(OC(=O)c5ccccc5)cc4CC[C@H]3[C@@H]1CC[C@@H]2O	0.405	+	29.9	·	1.8
Cc1cc(C)cc(OCc2nc3ncc(Br)cc3[nH]2)c1	-0.564	+	1.3	·	-4.3
COc1ccc(Cl)cc1NC(=O)CN(C)CC(=O)NC(C)c1ccccc1 (stereo unspecified)	-0.355	i	0.5	-3.0	-2.4
Cc1ccccc1CC1(CO)CCCN(Cc2nc(-c3cccs3)oc2C)C1 (stereo unspecified)	-0.233	i	-1.1	-9.6	1.5
COc1cccc(C(c2c(N)[nH]c(=S)[nH]c2=O)c2c(N)[nH]c(=S)[nH]c2=O)c1	-0.482	·	0.7	-15.3	2.0
Cc1cccc(-n2c(=O)c3c4c(sc3n3c(=S)[nH]nc23)CCC4)c1	0.946	+	3.2	-1.7	0.1
COc1ccc(/C=C/C(=O)c2cc(Br)ccc2O)cc1OC	-0.366	i	3.0	-3.6	-2.7
Cc1c(-c2ccnc3cc(C(=O)O)nn23)cnn1C	-0.086	+	0.7	-4.5	-0.7
CN(C)c1ccc(C(=O)/C=C/c2ccc(Br)cc2)cc1	2.07	i	0.1	-4.2	0.5
CCOc1ccccc1NC(=O)C1CCN(C(=O)c2cccs2)CC1	-1.2	+	1.1	-16.7	-1.2
CC(C)c1nnc(-c2ccc(Cl)cc2)c(N(C)C)n1	-0.227	i	-0.2	-39.1	74.8*
Clc1nnc(N/N=C/c2ccccc2)c2ccccc12	1.43	i	0.5	-14.3	-2.1
Cc1cc(NC(=O)c2noc3c2CCCC3)nn1Cc1ccc(Cl)cc1	-1.32	i	81.6*	-10.9	-1.0
COc1ccc(Nc2ncnc3ccccc23)c(OC)c1	-0.883	i	0.5	-4.0	-1.2
